Consider 15 molecules from ChEMBL document CHEMBL1136773, “Bridged bicyclic cores containing a 1,1-diarylethylene motif are high-affinity subtype-selective ligands for the estrogen receptor” (J Med Chem, 2003).

The target in test [1] is T1, Estrogen receptor (Homo sapiens) (UniProt P03372).
T1 sequence (whole entry): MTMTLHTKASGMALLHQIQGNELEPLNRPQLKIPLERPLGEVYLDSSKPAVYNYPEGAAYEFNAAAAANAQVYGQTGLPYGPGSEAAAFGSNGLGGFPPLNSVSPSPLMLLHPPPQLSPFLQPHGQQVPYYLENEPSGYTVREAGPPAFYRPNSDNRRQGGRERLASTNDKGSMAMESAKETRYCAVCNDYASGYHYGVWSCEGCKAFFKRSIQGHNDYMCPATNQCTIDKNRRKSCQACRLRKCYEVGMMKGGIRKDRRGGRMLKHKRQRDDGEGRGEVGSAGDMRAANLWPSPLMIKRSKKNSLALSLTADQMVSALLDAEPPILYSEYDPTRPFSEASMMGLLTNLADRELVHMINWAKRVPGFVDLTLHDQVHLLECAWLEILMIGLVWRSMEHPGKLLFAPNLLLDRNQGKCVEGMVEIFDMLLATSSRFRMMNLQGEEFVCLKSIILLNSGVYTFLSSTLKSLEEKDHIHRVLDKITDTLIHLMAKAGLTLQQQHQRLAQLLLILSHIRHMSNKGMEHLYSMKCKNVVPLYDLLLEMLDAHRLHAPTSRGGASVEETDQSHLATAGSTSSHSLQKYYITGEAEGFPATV
The experiment in a line: Binding affinity for purified human Estrogen receptor alpha was determined using a competitive radiometric binding assay with [3H]estradiol.

The target of test [2] is Estrogen receptor beta (Homo sapiens) (UniProt Q92731). The test is described as follows: Binding affinity for purified human Estrogen receptor beta was determined using a competitive radiometric binding assay with estradiol.
Sequence of Estrogen receptor beta (Homo sapiens) (Q92731 whole entry): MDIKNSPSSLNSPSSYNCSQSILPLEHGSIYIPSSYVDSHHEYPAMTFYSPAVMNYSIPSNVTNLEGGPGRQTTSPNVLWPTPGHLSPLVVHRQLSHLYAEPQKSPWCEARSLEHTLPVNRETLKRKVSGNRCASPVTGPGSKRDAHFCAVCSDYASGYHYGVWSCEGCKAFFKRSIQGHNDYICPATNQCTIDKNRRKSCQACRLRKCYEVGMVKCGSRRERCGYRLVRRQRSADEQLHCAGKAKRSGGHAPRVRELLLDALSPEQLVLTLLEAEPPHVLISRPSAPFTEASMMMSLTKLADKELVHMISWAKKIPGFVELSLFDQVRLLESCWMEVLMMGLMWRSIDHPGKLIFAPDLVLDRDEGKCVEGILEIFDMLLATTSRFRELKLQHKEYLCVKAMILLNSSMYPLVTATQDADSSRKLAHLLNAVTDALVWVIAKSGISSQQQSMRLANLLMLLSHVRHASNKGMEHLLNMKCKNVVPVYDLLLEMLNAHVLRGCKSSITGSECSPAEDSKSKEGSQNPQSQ
The target of test [3] is T1, Estrogen receptor (Homo sapiens). The experiment in a line: Transcriptional agonistic efficacy against ER alpha at 10e-6 M by cotransfection in HEC-1 cells. Type of test: functional, cell-based. In outline: (§1)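 HEC-1 cells were grown in charcoal dextran-treated calf serum medium without phenol red. They were lipofected for 5 h at 37 °C with ERα or ERβ expression vector, 2ERE-pS2-Luc reporter and pCMV β-galactosidase control. Agonist screen used 10^-8 and 10^-6 M ligand for 24 h. Read-out is luciferase corrected by β-galactosidase, expressed as % of the 10^-9 M estradiol response.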

Test [4] deals with Estrogen receptor beta (Homo sapiens) (UniProt Q92731). The test is described as follows: Transcriptional agonistic efficacy against ER beta at 10e-6 M was determined by cotransfection in HEC-1 cells. Type of test: functional, cell-based. In outline: as §1
In test [5] the target is T1, Estrogen receptor (Homo sapiens). The experiment in a line: Transcriptional agonistic efficacy against ER alpha at 10e-8 M by cotransfection in HEC-1 cells. Type of test: functional, cell-based. In outline:
as §1

Test [6] addresses Estrogen receptor beta (Homo sapiens) (UniProt Q92731). The test is described as follows: Transcriptional agonistic efficacy against ER beta at 10e-8 M by cotransfection in HEC-1 cells. Type of test: functional, cell-based. In outline:
as §1

For test [7], the target named is T1, Estrogen receptor (Homo sapiens). The test is described as follows: Transcriptional antagonistic efficacy agains ER alpha at 10e-6 M by cotransfection in HEC-1 cells. Type of test: functional, cell-based. In outline:
(§2)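 Cotransfection in HEC-1 cells as for agonism: ERα or ERβ vector, 2ERE-pS2-Luc reporter, β-galactosidase control, lipofectin for 5 h. Ligand at 10^-6 M was given together with 10^-9 M estradiol for 24 h. Luciferase activity was normalized to β-galactosidase and expressed relative to 10^-9 M estradiol alone, set at 100%.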

Test [8] deals with Estrogen receptor beta (Homo sapiens) (UniProt Q92731). The experiment in a line: Transcriptional antagonistic efficacy against ERbeta at 10e-6 M by cotransfectio in HEC-1 cells. In kind it is functional, cell-based. In outline: as §2
Test [9] concerns the target Estrogen receptor (Homo sapiens) (UniProt Q92731+P03372). The experiment in a line: Ratio of binding affinity for purified human estrogen beta receptors to that of binding affinity for purified human estrogen alpha receptors.
Test [10] deals with Estrogen receptor beta (Homo sapiens) (UniProt Q92731). The test is described as follows: Binding affinity for purified human Estrogen receptor beta by displacement of [3H]estradiol. For orientation: Loss of bound radioactivity is the signal in a displacement assay; it reports binding, not function.

Take `Oc1ccc(C(=C2C3CC4CC(C3)CC2C4)c2ccc(O)cc2)cc1`: the RBA in test [1] came to 243%; in [2], 317%. The Efficacy was determined as 20% in test [3]; 2% in test [4]; 20% in test [5]; 2% in [6]; 19% in test [7]; 2% in test [8]. Besides, in test [9], the Ratio came to 1.3.

For the molecule `Oc1ccc(C(c2ccc(O)cc2)C2C3CCCC2CCC3)cc1` (stereo not drawn), the figures for the RBA in test [1] and in test [2] were 15% and 13%, respectively. The Efficacy in test [3] worked out at 41%; in test [4] it was 50%; in test [5], 16%; in test [6] it was 21%; in test [7], 40%; in test [8], 55%. The Ratio in test [9] came out at 0.87.

On to `Oc1ccc(C(=C2CC3CC2C2CCCC32)c2ccc(O)cc2)cc1` (stereo not drawn), for which the results for the RBA in test [1] and in test [2] were 97% and 125%, respectively. Moreover, the Efficacy in test [3] worked out at 26%; in [4], 2%; in test [5], 27%; in test [6], 2%; in [7], 35%; in test [8], 2%. Also, the Ratio in [9] is 1.3.

On to `Oc1ccc(C(=C2C3CCCC2CCC3)c2ccc(O)cc2)cc1`, for which the RBA stood at 513% in test [1] and 301% in [10]. The Efficacy in test [3] was determined as 22%; in test [4], 2%; in test [5] it was 25%; in [6], 2%; in test [7], 23%; in [8], 2%. The Ratio in test [9] stood at 0.59.

In the case of `Oc1ccc(C(=C2C3CCCC2CCC3)c2ccccc2)cc1`, the RBA in test [1] was 31%; in [2] it was 35%. For the same molecule, the Efficacy in test [3] turned out to be 80%; in test [4], 17%; in test [5] it was 71%; in test [6], 8%; in test [7] it was 83%; in [8], 22%. Further, the Ratio in [9] came out at 1.1.

Turning to `CC12CCC(CC1=C(c1ccc(O)cc1)c1ccc(O)cc1)C2(C)C` (stereo not drawn), the RBA amounted to 57% in test [1] and 189% in test [2]. Also, the Efficacy in test [3] amounted to 28%; in test [4], 4%; in [5], 24%; in [6], 3%; in test [7], 21%; in test [8] it was 4%. In test [9], the Ratio was found to be 3.3.

As for `Oc1ccc(C2(c3ccc(O)cc3)C3CCCC2CCC3)cc1`, the RBA in test [1] amounted to 0.31%; in test [2], 0.25%. The Efficacy in test [3] is 6%; in test [4], 4%; in test [5], 1%; in [6] it was 2%; in [7], 43%; in [8], 78%. For the same molecule, in test [9], the Ratio stood at 0.81.

Consider `CC12CCC(C1)C(C)(C)C2=C(c1ccc(O)cc1)c1ccc(O)cc1` (stereo not drawn), for which the RBA in [1] was found to be 10%; in test [2], 8%. Moreover, the Efficacy in test [3] was 11%; in test [4] it was 3%; in test [5], 5%; in [6], 2%; in test [7] it was 18%; in test [8], 13%. Further, the Ratio in test [9] amounted to 0.8.

On to `Oc1ccc(C(=C2C3CCCC2CCC3)c2ccc(O)c(O)c2)cc1`, for which the RBA worked out at 108% in test [1] and 187% in test [2]. Also, the Efficacy was found to be 20% in test [3]; 2% in test [4]; 15% in test [5]; 2% in [6]; 38% in [7]; 2% in test [8]. For the same molecule, in test [9], the Ratio was found to be 1.7.

Turning to `CC1(C)CC(=C(c2ccc(O)cc2)c2ccc(O)cc2)C[C@]2(C)C(C)(C)[C@H]3CC[C@@]12C3`, the figures for the RBA in [1] and in [2] were 9% and 13%, respectively. Also, the Efficacy stood at 4% in test [3]; 1% in test [4]; 1% in test [5]; 1% in [6]; 30% in [7]; 15% in test [8]. For the same molecule, in test [9], the Ratio was found to be 1.4.

For the molecule `Oc1ccc(C(=C2C3CCCC2CCC3)c2ccc(F)cc2)cc1`, the RBA in [1] is 40%; in [10], 52%. For the same molecule, the Efficacy in test [3] came out at 63%; in test [4] it was 10%; in [5], 58%; in test [6], 7%; in [7] it was 65%; in test [8], 16%. Also, the Ratio in test [9] came out at 1.3.

Take `Oc1ccc(C(c2ccc(O)cc2)C2CCCCC2)cc1`: the results for the RBA in test [1] and in test [2] were 3.2% and 9%, respectively. Moreover, the Ratio in test [9] was 2.8.

For the molecule `Oc1ccc(C(=C2CC3CCC2C3)c2ccc(O)cc2)cc1` (stereo not drawn), the RBA in [1] worked out at 47%; in test [2] it was 211%. Also, the Efficacy in test [3] was 22%; in [4], 3%; in test [5], 25%; in [6], 3%; in test [7], 32%; in test [8] it was 3%. Moreover, the Ratio in test [9] was determined as 4.5.

Turning to `Oc1ccc(C(=C2C3CCCC2CCC3)c2cccc(O)c2)cc1`, the values for the RBA in [1] and in test [2] were 46% and 89%, respectively. For the same molecule, the Ratio in test [9] is 1.9.

As to `Oc1ccc(C(=C2CCCCC2)c2ccc(O)cc2)cc1`, the RBA in test [1] worked out at 68%; in [2], 334%. For the same molecule, the Efficacy in test [3] is 12%; in test [4], 3%; in [5], 9%; in [6], 2%; in [7], 22%; in test [8] it was 4%. The Ratio in test [9] is 4.9.
